Calls of active or inactive are those of the source. No cut-off for these calls is given here.
Tests used:
[1] = molecular target: T1, Hepatocyte growth factor receptor (Homo sapiens, UniProt P08581); assay: Inhibition of c-Met at 10 uM after 60 mins by ELISA
Procedure, shortened: (§1)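 c-Met tyrosine kinase ELISA with Poly(Glu,Tyr) 4:1 substrate and 10 µM ATP in HEPES pH 7.4 buffer with Mg²⁺/Mn²⁺, run 60 min at 37 °C. Phosphotyrosine was detected with PY99 and an HRP secondary antibody, read at 490 nm. Percent inhibition was measured at a single compound concentration.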

[2] = molecular target: T1, Hepatocyte growth factor receptor; assay: Inhibition of c-Met after 60 mins by ELISA
Procedure, shortened: (§2)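 ELISA on plates pre-coated with Poly(Glu,Tyr) 4:1 at 20 µg/mL. Detection used anti-phosphotyrosine PY99, then HRP anti-mouse IgG and o-phenylenediamine/H₂O₂, read at 490 nm. IC50 was calculated by the Logit method from ≥3 independent tests at six concentrations each.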

[3] = molecular target: T1, Hepatocyte growth factor receptor; assay: Inhibition of c-Met at 1 uM after 60 mins by ELISA; procedure, shortened: as §1
BaF3 [4] = assay: Antiproliferative activity against […] BAF3 cells expressing TPR-Met assessed as inhibition of cell growth at 10 uM; assay type: functional; details: Mus musculus
Procedure, shortened: (§3)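 BaF3 cells stably expressing TPR-Met were seeded in 96-well plates. Next day they were exposed to compound at 10, 1 or 0.1 µM for 72 h. Growth was read by MTT at A570. Inhibition (%) = [1 − (A570/A570 control)] × 100.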

BaF3 [5] = assay: Antiproliferative activity against […] BAF3 cells expressing TPR-Met assessed as inhibition of cell growth at 1 uM; assay type: functional; details: Mus musculus; procedure, shortened: as §3
BaF3 [6] = assay: Antiproliferative activity against […] BAF3 cells expressing TPR-Met assessed as inhibition of cell growth at 0.1 uM; assay type: functional; details: Mus musculus; procedure, shortened: as §3
[7] = Antitumor activity against human U87MG cells xenografted in nude mouse assessed as inhibition of tumor growth at 100 mg/kg; assay type: functional, U-87MG ATCC; details: U-87 MG
[8] = molecular target: Macrophage-stimulating protein receptor (Homo sapiens, UniProt Q04912); assay: Inhibition of RON; procedure, shortened: as §2
[9] = molecular target: Platelet-derived growth factor receptor alpha (Homo sapiens, UniProt P16234); assay: Inhibition of PDGFRalpha; procedure, shortened: as §2
[10] = molecular target: Proto-oncogene tyrosine-protein kinase receptor Ret (Homo sapiens, UniProt P07949); assay: Inhibition of RET; procedure, shortened: as §2
[11] = molecular target: Receptor tyrosine-protein kinase erbB-2 (Homo sapiens, UniProt P04626); assay: Inhibition of ERBB2; procedure, shortened: as §2
[12] = molecular target: Receptor tyrosine-protein kinase erbB-4 (Homo sapiens, UniProt Q15303); assay: Inhibition of ERBB4; procedure, shortened: as §2
Chain of Receptor tyrosine-protein kinase erbB-4 (Q15303 whole entry): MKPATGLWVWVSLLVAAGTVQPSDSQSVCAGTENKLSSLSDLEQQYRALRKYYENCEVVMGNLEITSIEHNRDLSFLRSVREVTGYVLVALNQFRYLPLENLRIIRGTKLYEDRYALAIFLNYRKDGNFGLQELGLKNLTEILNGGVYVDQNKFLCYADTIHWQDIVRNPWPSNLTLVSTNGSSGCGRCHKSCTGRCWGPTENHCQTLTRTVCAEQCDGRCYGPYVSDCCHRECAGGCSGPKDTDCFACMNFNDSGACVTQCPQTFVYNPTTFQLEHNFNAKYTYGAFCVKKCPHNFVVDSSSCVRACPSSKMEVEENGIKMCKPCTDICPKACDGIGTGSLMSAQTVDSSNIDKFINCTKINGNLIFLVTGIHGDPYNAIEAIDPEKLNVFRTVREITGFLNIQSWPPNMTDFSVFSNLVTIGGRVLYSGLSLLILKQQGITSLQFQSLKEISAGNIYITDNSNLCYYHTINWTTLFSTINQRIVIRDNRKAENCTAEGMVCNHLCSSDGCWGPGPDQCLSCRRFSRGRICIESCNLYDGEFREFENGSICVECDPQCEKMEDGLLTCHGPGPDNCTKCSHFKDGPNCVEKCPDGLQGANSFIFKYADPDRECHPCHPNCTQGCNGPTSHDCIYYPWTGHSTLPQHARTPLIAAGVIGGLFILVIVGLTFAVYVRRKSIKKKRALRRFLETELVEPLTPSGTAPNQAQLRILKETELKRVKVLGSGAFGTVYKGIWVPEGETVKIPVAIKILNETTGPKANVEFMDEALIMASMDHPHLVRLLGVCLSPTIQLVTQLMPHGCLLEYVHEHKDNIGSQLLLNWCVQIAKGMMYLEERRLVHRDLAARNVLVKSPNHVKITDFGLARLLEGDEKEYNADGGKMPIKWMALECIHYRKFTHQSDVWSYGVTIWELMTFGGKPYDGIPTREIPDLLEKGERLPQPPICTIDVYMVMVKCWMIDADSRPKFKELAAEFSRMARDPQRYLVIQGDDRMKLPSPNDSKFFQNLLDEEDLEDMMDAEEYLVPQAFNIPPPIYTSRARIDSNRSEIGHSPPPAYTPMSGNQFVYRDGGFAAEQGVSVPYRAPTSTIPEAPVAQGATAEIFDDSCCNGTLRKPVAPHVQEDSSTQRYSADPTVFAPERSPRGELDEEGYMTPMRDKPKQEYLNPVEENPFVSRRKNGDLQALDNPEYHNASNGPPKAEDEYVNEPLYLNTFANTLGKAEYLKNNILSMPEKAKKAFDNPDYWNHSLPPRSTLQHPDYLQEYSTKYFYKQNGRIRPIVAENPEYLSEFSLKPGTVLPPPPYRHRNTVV

[13] = molecular target: Proto-oncogene tyrosine-protein kinase Src (Homo sapiens, UniProt P12931); assay: Inhibition of c-SRC; procedure, shortened: as §2
Chain of Proto-oncogene tyrosine-protein kinase Src (P12931 2-536 limits assumed): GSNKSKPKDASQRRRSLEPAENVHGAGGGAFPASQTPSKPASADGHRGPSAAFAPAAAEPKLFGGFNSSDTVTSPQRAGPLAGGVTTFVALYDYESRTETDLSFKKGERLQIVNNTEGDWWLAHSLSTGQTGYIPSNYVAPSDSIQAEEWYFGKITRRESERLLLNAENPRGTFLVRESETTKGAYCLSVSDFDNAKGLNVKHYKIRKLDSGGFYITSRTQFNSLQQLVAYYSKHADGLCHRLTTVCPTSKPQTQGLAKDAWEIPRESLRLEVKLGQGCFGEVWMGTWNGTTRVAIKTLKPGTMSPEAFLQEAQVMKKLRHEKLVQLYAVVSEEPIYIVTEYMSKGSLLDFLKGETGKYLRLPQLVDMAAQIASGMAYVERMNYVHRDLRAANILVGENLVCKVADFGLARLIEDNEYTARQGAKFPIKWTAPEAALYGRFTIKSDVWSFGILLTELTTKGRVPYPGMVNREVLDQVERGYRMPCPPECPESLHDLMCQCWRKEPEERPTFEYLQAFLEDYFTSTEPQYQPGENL

[14] = molecular target: Tyrosine-protein kinase ABL1 (Homo sapiens, UniProt P00519); assay: Inhibition of Abl; procedure, shortened: as §2
Ephrin type-A receptor 2 = Ephrin type-A receptor 2 (Homo sapiens, UniProt P29317); assay: Inhibition of EPHA2; procedure, shortened: as §2
Chain of Ephrin type-A receptor 2 (P29317 whole entry): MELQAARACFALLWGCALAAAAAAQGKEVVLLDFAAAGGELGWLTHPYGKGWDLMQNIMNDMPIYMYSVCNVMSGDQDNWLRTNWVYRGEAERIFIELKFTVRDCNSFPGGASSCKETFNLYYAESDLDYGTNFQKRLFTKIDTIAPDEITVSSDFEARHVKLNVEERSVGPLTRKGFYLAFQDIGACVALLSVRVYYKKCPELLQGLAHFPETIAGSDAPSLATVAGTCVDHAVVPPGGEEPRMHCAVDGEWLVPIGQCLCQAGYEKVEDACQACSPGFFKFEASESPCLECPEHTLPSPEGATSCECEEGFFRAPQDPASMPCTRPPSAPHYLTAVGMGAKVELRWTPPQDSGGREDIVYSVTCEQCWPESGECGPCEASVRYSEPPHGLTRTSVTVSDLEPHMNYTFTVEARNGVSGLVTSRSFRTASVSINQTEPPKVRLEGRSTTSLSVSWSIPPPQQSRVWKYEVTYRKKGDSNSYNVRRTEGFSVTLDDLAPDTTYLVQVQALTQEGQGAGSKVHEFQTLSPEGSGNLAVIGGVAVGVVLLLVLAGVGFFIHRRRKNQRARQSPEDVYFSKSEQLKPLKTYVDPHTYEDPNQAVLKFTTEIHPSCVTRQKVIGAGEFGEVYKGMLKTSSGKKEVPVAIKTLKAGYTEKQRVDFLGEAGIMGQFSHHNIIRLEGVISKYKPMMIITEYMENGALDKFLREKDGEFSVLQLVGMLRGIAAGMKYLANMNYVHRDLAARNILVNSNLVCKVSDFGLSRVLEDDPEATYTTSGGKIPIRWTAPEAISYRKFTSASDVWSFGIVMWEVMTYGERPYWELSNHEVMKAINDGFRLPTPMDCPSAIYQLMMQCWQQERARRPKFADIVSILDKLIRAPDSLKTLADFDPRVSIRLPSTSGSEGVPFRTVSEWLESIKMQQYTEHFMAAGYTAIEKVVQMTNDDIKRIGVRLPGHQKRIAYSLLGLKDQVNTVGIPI

Ephrin type-B receptor 2 = molecular target: T2, Ephrin type-B receptor 2 (Homo sapiens, UniProt P29323); assay: Inhibition of EPHB2; procedure, shortened: as §2
T2 sequence (P29323 whole entry): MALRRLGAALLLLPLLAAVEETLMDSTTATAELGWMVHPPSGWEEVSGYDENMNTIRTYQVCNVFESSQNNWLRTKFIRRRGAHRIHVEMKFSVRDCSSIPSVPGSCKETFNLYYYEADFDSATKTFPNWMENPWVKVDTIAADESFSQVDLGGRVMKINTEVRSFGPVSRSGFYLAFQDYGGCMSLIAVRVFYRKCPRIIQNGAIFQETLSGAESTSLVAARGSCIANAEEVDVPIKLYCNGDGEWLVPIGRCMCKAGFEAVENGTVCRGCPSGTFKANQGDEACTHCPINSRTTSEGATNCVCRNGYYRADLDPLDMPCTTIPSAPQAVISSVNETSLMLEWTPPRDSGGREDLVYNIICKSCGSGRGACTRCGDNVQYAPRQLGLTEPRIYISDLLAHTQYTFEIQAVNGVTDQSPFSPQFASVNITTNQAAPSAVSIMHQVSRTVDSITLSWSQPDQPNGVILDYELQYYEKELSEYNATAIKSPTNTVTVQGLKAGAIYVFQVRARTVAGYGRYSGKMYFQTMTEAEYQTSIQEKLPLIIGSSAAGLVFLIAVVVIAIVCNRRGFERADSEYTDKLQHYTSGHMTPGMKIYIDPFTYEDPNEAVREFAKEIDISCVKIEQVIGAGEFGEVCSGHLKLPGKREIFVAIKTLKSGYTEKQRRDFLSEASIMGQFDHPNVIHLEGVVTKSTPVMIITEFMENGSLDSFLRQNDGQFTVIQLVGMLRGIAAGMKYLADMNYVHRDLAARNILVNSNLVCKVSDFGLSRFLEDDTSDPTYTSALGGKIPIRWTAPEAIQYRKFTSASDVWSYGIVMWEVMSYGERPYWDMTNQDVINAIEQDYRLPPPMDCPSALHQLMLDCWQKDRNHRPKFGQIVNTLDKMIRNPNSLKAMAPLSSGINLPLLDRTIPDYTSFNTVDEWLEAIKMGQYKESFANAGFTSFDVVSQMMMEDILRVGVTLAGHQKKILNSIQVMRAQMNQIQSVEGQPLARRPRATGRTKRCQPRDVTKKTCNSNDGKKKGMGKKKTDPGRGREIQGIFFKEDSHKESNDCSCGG

[15] = molecular target: Insulin-like growth factor 1 receptor (Homo sapiens, UniProt P08069); assay: Inhibition of IGF1R; procedure, shortened: as §2
[16] = molecular target: Fibroblast growth factor receptor 1 (Homo sapiens, UniProt P11362); assay: Inhibition of FGFR1; procedure, shortened: as §2
Chain of Fibroblast growth factor receptor 1 (P11362 whole entry): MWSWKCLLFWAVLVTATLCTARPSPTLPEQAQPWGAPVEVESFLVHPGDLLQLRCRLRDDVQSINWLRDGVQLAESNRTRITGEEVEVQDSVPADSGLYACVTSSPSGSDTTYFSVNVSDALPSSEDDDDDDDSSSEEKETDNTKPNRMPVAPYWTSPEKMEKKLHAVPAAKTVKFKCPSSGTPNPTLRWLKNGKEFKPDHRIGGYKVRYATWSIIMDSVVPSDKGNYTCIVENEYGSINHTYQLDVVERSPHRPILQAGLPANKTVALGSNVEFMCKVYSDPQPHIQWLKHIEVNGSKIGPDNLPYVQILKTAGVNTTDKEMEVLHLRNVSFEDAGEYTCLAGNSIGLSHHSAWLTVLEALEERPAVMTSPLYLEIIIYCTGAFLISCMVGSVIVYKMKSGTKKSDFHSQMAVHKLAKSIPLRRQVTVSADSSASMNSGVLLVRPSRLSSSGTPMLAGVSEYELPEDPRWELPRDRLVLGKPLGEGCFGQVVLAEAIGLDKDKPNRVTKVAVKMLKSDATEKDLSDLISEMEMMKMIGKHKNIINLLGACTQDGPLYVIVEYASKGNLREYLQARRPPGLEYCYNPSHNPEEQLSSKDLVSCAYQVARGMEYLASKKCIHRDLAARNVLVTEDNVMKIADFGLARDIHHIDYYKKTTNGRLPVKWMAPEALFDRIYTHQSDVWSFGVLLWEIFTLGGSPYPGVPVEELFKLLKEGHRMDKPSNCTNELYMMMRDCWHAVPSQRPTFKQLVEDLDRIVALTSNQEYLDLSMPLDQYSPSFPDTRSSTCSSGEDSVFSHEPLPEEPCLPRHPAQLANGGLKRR

[17] = molecular target: Vascular endothelial growth factor receptor 1 (Homo sapiens, UniProt P17948); assay: Inhibition of FLT1; procedure, shortened: as §2
Mus musculus = assay: Toxicity in nude mouse xenografted with human U87MG cells assessed as body weight loss at 100 mg/kg, ip for 3 weeks; assay type: organism-based, U-87MG ATCC; design: dose 100 mg/kg, route intraperitoneal; details: in vivo, 504 h
Procedure, shortened: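 Nude mice bearing U-87MG tumor fragments were dosed ip 7 days/week for 3 weeks, n = 6 per group, versus vehicle controls. Body weight was monitored during treatment.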

[18] = Half life in mouse at 10 mg/kg, iv and 20 mg/kg, po; assay type: ADME, organism-based; details: in vivo
Procedure, shortened: (§4)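 Pharmacokinetics were run in mice after a single dose of 10 mg/kg iv or 20 mg/kg po.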

[19] = Clearance in mouse at 10 mg/kg, iv; assay type: ADME, organism-based; design: dose 10 mg/kg, route intravenous; details: in vivo; procedure, shortened: as §4
[20] = Oral bioavailability in mouse at 20 mg/kg; assay type: ADME, organism-based; details: in vivo; procedure, shortened: as §4
[21] = Aqueous solubility of the compound; assay type: physicochemical; details: buffer
[22] = molecular target: T1, Hepatocyte growth factor receptor; details: BaF3, 0.1 to 10 uM
[23] = molecular target: T1, Hepatocyte growth factor receptor; details: BaF3, 0.1-10 uM

T1 sequence (P08581 whole entry): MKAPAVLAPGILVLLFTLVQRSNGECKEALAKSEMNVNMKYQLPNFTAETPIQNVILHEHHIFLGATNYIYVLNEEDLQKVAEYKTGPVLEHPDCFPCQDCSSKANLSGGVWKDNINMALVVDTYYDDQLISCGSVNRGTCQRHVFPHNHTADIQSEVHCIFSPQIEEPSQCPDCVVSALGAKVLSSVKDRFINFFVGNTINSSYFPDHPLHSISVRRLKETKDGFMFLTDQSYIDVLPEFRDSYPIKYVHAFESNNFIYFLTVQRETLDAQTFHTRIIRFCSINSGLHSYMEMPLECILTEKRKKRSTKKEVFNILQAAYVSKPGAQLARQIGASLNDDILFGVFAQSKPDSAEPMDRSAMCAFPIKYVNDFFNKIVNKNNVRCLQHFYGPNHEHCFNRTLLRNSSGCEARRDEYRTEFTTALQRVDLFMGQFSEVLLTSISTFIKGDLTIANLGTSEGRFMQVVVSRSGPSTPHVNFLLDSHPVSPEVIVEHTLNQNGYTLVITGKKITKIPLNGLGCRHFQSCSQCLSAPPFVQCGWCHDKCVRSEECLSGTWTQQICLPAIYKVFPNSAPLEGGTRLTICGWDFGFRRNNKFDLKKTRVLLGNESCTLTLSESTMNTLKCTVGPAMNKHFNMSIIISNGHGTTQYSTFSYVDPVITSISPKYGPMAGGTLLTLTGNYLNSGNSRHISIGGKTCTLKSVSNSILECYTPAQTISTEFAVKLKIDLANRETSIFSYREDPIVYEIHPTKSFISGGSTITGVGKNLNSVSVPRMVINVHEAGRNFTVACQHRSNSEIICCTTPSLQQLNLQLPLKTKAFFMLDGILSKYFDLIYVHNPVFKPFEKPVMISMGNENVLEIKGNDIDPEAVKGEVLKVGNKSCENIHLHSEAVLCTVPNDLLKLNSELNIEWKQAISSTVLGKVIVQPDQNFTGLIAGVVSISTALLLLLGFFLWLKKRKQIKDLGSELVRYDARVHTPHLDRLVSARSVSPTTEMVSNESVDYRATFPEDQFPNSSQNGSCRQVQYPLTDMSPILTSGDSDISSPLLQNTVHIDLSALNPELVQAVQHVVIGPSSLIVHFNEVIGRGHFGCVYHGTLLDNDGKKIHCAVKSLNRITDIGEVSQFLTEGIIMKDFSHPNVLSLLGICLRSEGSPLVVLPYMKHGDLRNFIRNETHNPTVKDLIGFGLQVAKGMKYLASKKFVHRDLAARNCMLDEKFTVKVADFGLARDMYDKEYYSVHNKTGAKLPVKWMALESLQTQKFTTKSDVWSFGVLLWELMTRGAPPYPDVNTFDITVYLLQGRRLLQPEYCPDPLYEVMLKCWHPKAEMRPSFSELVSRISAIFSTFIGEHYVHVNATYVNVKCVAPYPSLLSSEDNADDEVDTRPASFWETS

inhibition [1] [%]	IC50 [2] [µM]	SMILES	inhibition at 10 µM (BaF3 [4]) [%]	inhibition at 1 µM (BaF3 [5]) [%]	inhibition at 0.1 µM (BaF3 [6]) [%]	also measured
33.4	> 10	CSc1nc(Oc2ccc(NC(=O)c3cccn(-c4ccc(F)cc4)c3=O)cc2F)c2c(-c3ccccc3)coc2n1	14.9	2	10.3	–
31.7	> 10	COc1nc(Oc2ccc(NC(=O)c3cccn(-c4ccc(F)cc4)c3=O)cc2F)c2c(-c3ccccc3)coc2n1	–	–	–	–
94.3	0.0357	O=C(Nc1ccc(Oc2ncnc3scc(-c4ccccc4)c23)c(F)c1)c1cccn(-c2ccc(F)cc2)c1=O	94.6	69.5	-10.5	IC50 [8]: 0.0504 µM; IC50 [9]: > 10 µM; IC50 [10]: > 10 µM; IC50 [11]: > 10 µM; IC50 [12]: > 10 µM; IC50 [13]: > 10 µM; IC50 [14]: > 10 µM; IC50 (Ephrin type-A receptor 2): > 10 µM; IC50 (Ephrin type-B receptor 2): > 10 µM; IC50 [15]: > 10 µM; IC50 [16]: > 10 µM; IC50 [17]: > 10 µM; Activity (Mus musculus): Non-toxic; half-life [18]: 1.67 h; clearance [19]: 47.2 mL/min/kg; bioavailability [20]: 5%; solubility [21]: Insoluble; inhibition [22]: Active; inhibition [23]: Active
10.6	> 10	O=C(Nc1ccc(Oc2ncnc3sc(-c4ccccc4)cc23)c(F)c1)c1cccn(-c2ccc(F)cc2)c1=O	–	–	–	–
24.3	> 10	Cc1nc(Oc2ccc(NC(=O)c3cccn(-c4ccc(F)cc4)c3=O)cc2F)c2c(-c3cccs3)coc2n1	-9.7	-2.8	0.6	–
80.9	0.31	O=C(Nc1ccc(Oc2ncnc3occ(-c4ccc(F)cc4)c23)c(F)c1)c1cccn(-c2ccc(F)cc2)c1=O	76.3	-5.8	-4.7	–
36.7	> 10	CS(=O)(=O)c1nc(Oc2ccc(NC(=O)c3cccn(-c4ccc(F)cc4)c3=O)cc2F)c2c(-c3ccccc3)coc2n1	–	–	–	–
84.9	0.0698	O=C(Nc1ccc(Oc2ncnc3occ(-c4ccccc4)c23)c(F)c1)c1cccn(-c2ccc(F)cc2)c1=O	93.7	14.6	-6.9	–
46.6	> 10	O=C(Nc1ccc(Oc2ncnc3occ(-c4cccs4)c23)c(F)c1)c1cccn(-c2ccc(F)cc2)c1=O	-5.4	-9.3	-12.1	–
18.5	> 10	[N-]=[N+]=Nc1nc(Oc2ccc(NC(=O)c3cccn(-c4ccc(F)cc4)c3=O)cc2F)c2c(-c3ccccc3)coc2n1	–	–	–	–
78.2	–	CNc1nc(Oc2ccc(NC(=O)c3cccn(-c4ccc(F)cc4)c3=O)cc2F)c2c(-c3ccccc3)coc2n1	–	–	–	inhibition [3]: < 50%

Further lines, the molecule ahead of its results:

SMILES	inhibition [1] [%]	IC50 [2] [µM]	inhibition at 10 µM (BaF3 [4]) [%]	inhibition at 1 µM (BaF3 [5]) [%]	inhibition at 0.1 µM (BaF3 [6]) [%]	also measured
O=C(Nc1ccc(Oc2ncnc3scc(-c4ccc(C(F)(F)F)cc4)c23)c(F)c1)c1cccn(-c2ccc(F)cc2)c1=O	83.8	0.191	–	–	–	–
O=C(Nc1ccc(Oc2ncnc3sc4c(c23)CCC4)c(F)c1)c1cccn(-c2ccc(F)cc2)c1=O	12.3	> 10	–	–	–	–
O=C(Nc1ccc(Oc2ncnc3scc(-c4ccc5ccccc5c4)c23)c(F)c1)c1cccn(-c2ccc(F)cc2)c1=O	92.1	–	–	–	–	inhibition [3]: < 50%
Cc1coc2ncnc(Oc3ccc(NC(=O)c4cccn(-c5ccc(F)cc5)c4=O)cc3F)c12	16.5	> 10	–	–	–	–
Cc1ccc(-c2csc3ncnc(Oc4ccc(NC(=O)c5cccn(-c6ccc(F)cc6)c5=O)cc4F)c23)s1	85.5	0.042	95	60.6	-2.3	–
COc1ccc(-c2csc3ncnc(Oc4ccc(NC(=O)c5cccn(-c6ccc(F)cc6)c5=O)cc4F)c23)cc1	90	0.0465	94.3	91.1	-10.1	–
COc1cc2nccc(Oc3ccc(NC(=S)NC(=O)Cc4ccccc4)cc3F)c2cc1OC	–	–	–	–	–	inhibition in vivo at 100 mg/kg [7]: 70%
Cc1nc(Oc2ccc(NC(=O)c3cccn(-c4ccc(F)cc4)c3=O)cc2F)c2c3c(sc2n1)CCCC3	31.2	> 10	–	–	–	–
O=C(Nc1ccc(Oc2ncnc3scc(-c4ccc(-c5ccccc5)cc4)c23)c(F)c1)c1cccn(-c2ccc(F)cc2)c1=O	80.4	–	–	–	–	inhibition [3]: < 50%
O=C(Nc1ccc(Oc2ncnc3scc(-c4ccc(F)c(F)c4)c23)c(F)c1)c1cccn(-c2ccc(F)cc2)c1=O	88.4	0.0657	89.7	13.9	-1.1	–
O=C(Nc1ccc(Oc2ncnc3sccc23)c(F)c1)c1cccn(-c2ccc(F)cc2)c1=O	14.3	> 10	5.3	-6.5	-12.8	–
O=C(Nc1ccc(Oc2ncnc3scc(-c4ccc(F)cc4)c23)c(F)c1)c1cccn(-c2ccc(F)cc2)c1=O	71.9	0.068	92.2	30.8	12.9	–
O=C(Nc1ccc(Oc2ncnc3sc4c(c23)CCCCC4)c(F)c1)c1cccn(-c2ccc(F)cc2)c1=O	23.4	> 10	–	–	–	–
COc1ccc(-c2csc3ncnc(Oc4ccc(NC(=O)c5cccn(-c6ccc(F)cc6)c5=O)cc4F)c23)cc1OC	99.9	0.123	–	–	–	–
